Data as given in PMC6595297 (British Journal of Clinical Pharmacology, 2019).

Legend:
Safety and tolerability = type: in vivo, human
Summary of the method: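 Patients had advanced solid tumours and ECOG PS 0–1. AEs were graded by NCI CTCAE v4.03 and monitored from the first dose of any study drug until 30–40 days after the last dose. The safety population was all patients receiving at least one pevonedistat dose.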

[1] = system: multidrug resistance protein 1 (MDR1)/P‐glycoprotein (P‐gp); details: in vitro, ref data on file; cited from earlier work
[2] = preliminary data, cancer patients, ref data on file; cited from earlier work
[3] = Pevonedistat 15 mg m^−2 + itraconazole (n = 6)
[4] = Pevonedistat 20 mg m^−2 + itraconazole (n = 19)
[5] = Pevonedistat + itraconazole, total (n = 38)
[6] = across all study groups, N = 51

In the case of NS(=O)(=O)OC[C@@H]1C[C@@H](n2ccc3c(N[C@H]4CCc5ccccc54)ncnc32)C[C@@H]1O [Pevonedistat], the “Anaemia, patients with AE” value (Safety and tolerability; [3]) is reported as 2 (33) n (%), the “Asthenia, patients with AE” value (Safety and tolerability; [3]) is reported as 0 n (%) and the “Constipation, patients with AE” value (Safety and tolerability; [3]) is reported as 0 n (%). For the same compound, the “Cough, patients with AE” value (Safety and tolerability; [3]) was 0 n (%), the “Decreased appetite, patients with AE” value (Safety and tolerability; [3]) was 1 (17) n (%) and the “Dehydration, patients with AE” value (Safety and tolerability; [3]) was 2 (33) n (%). The “Diarrhoea, patients with AE” value (Safety and tolerability; [3]) was 1 (17) n (%), the “Dizziness, patients with AE” value (Safety and tolerability; [3]) was 1 (17) n (%) and the “Dyspnoea, patients with AE” value (Safety and tolerability; [3]) was 2 (33) n (%). For the same compound, the “Fatigue, patients with AE” value (Safety and tolerability; [3]) was 1 (17) n (%), the “Headache, patients with AE” value (Safety and tolerability; [3]) was 0 n (%) and the “Hypokalaemia, patients with AE” value (Safety and tolerability; [3]) was 2 (33) n (%). For the same compound, the “Hyponatraemia, patients with AE” value (Safety and tolerability; [3]) was 1 (17) n (%), the “Nausea, patients with AE” value (Safety and tolerability; [3]) was 0 n (%) and the “Vomiting, patients with AE” value (Safety and tolerability; [3]) was 1 (17) n (%). The “Abdominal pain, patients with AE” value (Safety and tolerability; [4]) was 2 (11) n (%), the “Anaemia, patients with AE” value (Safety and tolerability; [4]) was 6 (32) n (%) and the “Asthenia, patients with AE” value (Safety and tolerability; [4]) was 2 (11) n (%). For the same compound, the “Constipation, patients with AE” value (Safety and tolerability; [4]) was 3 (16) n (%), the “Cough, patients with AE” value (Safety and tolerability; [4]) was 1 (5) n (%) and the “Decreased appetite, patients with AE” value (Safety and tolerability; [4]) was 4 (21) n (%). The “Dehydration, patients with AE” value (Safety and tolerability; [4]) was 2 (11) n (%), the “Diarrhoea, patients with AE” value (Safety and tolerability; [4]) was 6 (32) n (%) and the “Dizziness, patients with AE” value (Safety and tolerability; [4]) was 4 (21) n (%). The “Dyspnoea, patients with AE” value (Safety and tolerability; [4]) was 3 (16) n (%), the “Fatigue, patients with AE” value (Safety and tolerability; [4]) was 8 (42) n (%) and the “Headache, patients with AE” value (Safety and tolerability; [4]) was 6 (32) n (%). The “Hypokalaemia, patients with AE” value (Safety and tolerability; [4]) was 3 (16) n (%), the “Hyponatraemia, patients with AE” value (Safety and tolerability; [4]) was 2 (11) n (%) and the “Nausea, patients with AE” value (Safety and tolerability; [4]) was 2 (11) n (%). The “Vomiting, patients with AE” value (Safety and tolerability; [4]) was 6 (32) n (%), the “Abdominal pain, patients with AE” value (Safety and tolerability; [5]) was 6 (16) n (%) and the “Anaemia, patients with AE” value (Safety and tolerability; [5]) was 11 (29) n (%). The “Asthenia, patients with AE” value (Safety and tolerability; [5]) was 4 (11) n (%), the “Constipation, patients with AE” value (Safety and tolerability; [5]) was 5 (13) n (%) and the “Cough, patients with AE” value (Safety and tolerability; [5]) was 5 (13) n (%). The “Decreased appetite, patients with AE” value (Safety and tolerability; [5]) was 8 (21) n (%), the “Dehydration, patients with AE” value (Safety and tolerability; [5]) was 7 (18) n (%) and the “Diarrhoea, patients with AE” value (Safety and tolerability; [5]) was 11 (29) n (%). The “Dizziness, patients with AE” value (Safety and tolerability; [5]) was 7 (18) n (%), the “Dyspnoea, patients with AE” value (Safety and tolerability; [5]) was 6 (16) n (%) and the “Fatigue, patients with AE” value (Safety and tolerability; [5]) was 12 (32) n (%). For the same compound, the “Headache, patients with AE” value (Safety and tolerability; [5]) was 6 (16) n (%), the “Hypokalaemia, patients with AE” value (Safety and tolerability; [5]) was 7 (18) n (%) and the “Hyponatraemia, patients with AE” value (Safety and tolerability; [5]) was 4 (11) n (%). For the same compound, the “Nausea, patients with AE” value (Safety and tolerability; [5]) was 3 (8) n (%), the “Vomiting, patients with AE” value (Safety and tolerability; [5]) was 9 (24) n (%) and the “Abdominal pain, patients with AE” value (Safety and tolerability; Total (N = 51)) was 7 (14) n (%). The “Anaemia, patients with AE” value (Safety and tolerability; Total (N = 51)) was 14 (27) n (%), the “Asthenia, patients with AE” value (Safety and tolerability; Total (N = 51)) was 7 (14) n (%) and the “Constipation, patients with AE” value (Safety and tolerability; Total (N = 51)) was 8 (16) n (%). The “Cough, patients with AE” value (Safety and tolerability; Total (N = 51)) was 7 (14) n (%), the “Decreased appetite, patients with AE” value (Safety and tolerability; Total (N = 51)) was 12 (24) n (%) and the “Dehydration, patients with AE” value (Safety and tolerability; Total (N = 51)) was 8 (16) n (%). For the same compound, the “Diarrhoea, patients with AE” value (Safety and tolerability; Total (N = 51)) was 11 (22) n (%), the “Dizziness, patients with AE” value (Safety and tolerability; Total (N = 51)) was 8 (16) n (%) and the “Dyspnoea, patients with AE” value (Safety and tolerability; Total (N = 51)) was 8 (16) n (%). The “Fatigue, patients with AE” value (Safety and tolerability; Total (N = 51)) was 15 (29) n (%), the “Headache, patients with AE” value (Safety and tolerability; Total (N = 51)) was 9 (18) n (%) and the “Hypokalaemia, patients with AE” value (Safety and tolerability; Total (N = 51)) was 7 (14) n (%). The “Hyponatraemia, patients with AE” value (Safety and tolerability; Total (N = 51)) was 6 (12) n (%), the “Nausea, patients with AE” value (Safety and tolerability; Total (N = 51)) was 6 (12) n (%) and the “Vomiting, patients with AE” value (Safety and tolerability; Total (N = 51)) was 12 (24) n (%). For the same compound, the “Drug‐related AE: anaemia, patients” value (Safety and tolerability; [6]) was 6%, the “Drug‐related AE: decreased appetite, patients” value (Safety and tolerability; [6]) was 6% and the “Drug‐related AE: diarrhoea, patients” value (Safety and tolerability; [6]) was 10%. For the same compound, the “Drug‐related AE: fatigue, patients” value (Safety and tolerability; [6]) was 6%, the “Drug‐related AE: increased AST, patients” value (Safety and tolerability; [6]) was 6% and the “Drug‐related AE: nausea, patients” value (Safety and tolerability; [6]) was 8%. The “Drug‐related AE: pruritus, patients” value (Safety and tolerability; [6]) was 6%, the “Drug‐related AE: vomiting, patients” value (Safety and tolerability; [6]) was 12% and the “Patients who died during Part A (not related to study drug)” value (Safety and tolerability; safety population, N = 51) was 14%. For the same compound, the “Patients who experienced at least one drug‐related AE” value (Safety and tolerability; safety population, N = 51) was 55%, the “Patients with at least one grade ≥3 AE” value (Safety and tolerability; safety population, N = 51) was 43% and the “Patients with serious AEs (not deemed drug‐related)” value (Safety and tolerability; safety population, N = 51) was 25%. The “Patients who experienced at least one AE” value (Safety and tolerability; safety population, N = 51, all study groups) was 98%, the “Substrate of MDR1/P‐gp” value [1] was “substrate” and the “Administered dose accounted for by metabolites” value [2] was “approximately 80%”.
